Measurements as given in ChEMBL document CHEMBL1641391, “Caffeic acid esters and lignans from Piper sanguineispicum” (J Nat Prod, 2010).

What was measured:
MCF7 = assay: Cytotoxicity against human MCF7 cells assessed as [3H]-hypoxanthine incorporation after 48 hrs; format: cell-based
Procedure, shortened: (§1)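 Cells grown in RPMI with 10% fetal calf serum and exposed to serial compound dilutions for 48 h. Growth measured by [3H]-hypoxanthine incorporation relative to untreated control cultures. Inhibition percentages plotted versus concentration; IC50 read graphically.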

Vero = assay: Cytotoxicity against african green monkey Vero cells assessed as [3H]-hypoxanthine incorporation after 48 hrs; format: cell-based; settings: Chlorocebus sabaeus; procedure, shortened: as §1
[1] = Cytotoxicity against mouse peritoneal macrophages assessed as cell viability after 48 hrs by hematocytometer; format: cell-based; settings: Peritoneal macrophage cell
Leishmania amazonensis = assay: Antileishmanial activity against Leishmania amazonensis MHOM/BR/76/LTB-012 axenic amastigotes after 72 hrs by MTT assay; format: functional, organism-based; settings: MHOM/BR/76/LTB-012, 72 h
Procedure, shortened: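 Axenic amastigotes kept by weekly subpassage in MAA/20 medium, 32 ± 1 °C, 5% CO2. Seeded in 96-well plates. Compounds in DMSO tested at four concentrations (50–0.05 µg/mL or 50–0.2 µg/mL, depending on compound) for 72 h. MTT added for 4 h, stopped with 2-propanol/SDS, OD read at 570 nm. % inhibition computed against untreated control; IC50 from inhibition curve. Triplicates; amphotericin B reference.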

| SMILES | IC50 (MCF7) [µM] | IC50 (Vero) [µM] | IC50 [1] [µM] | IC50 (Leishmania amazonensis) [µM] |
| --- | --- | --- | --- | --- |
| CCC[C@H](C)OC(=O)/C=C/c1ccc(O)c(O)c1 | 14 | 62 | 72 | 2 |
| CCCCC[C@H](C)OC(=O)/C=C/c1ccc(O)c(O)c1 | 10.6 | 89.8 | 16.1 | 10 |
| CCCCCCC[C@H](C)OC(=O)/C=C/c1ccc(O)c(O)c1 | 3.2 | 31 | 12.7 | 1.8 |
| O=C1OC[C@H]([C@H](O)c2ccc3c(c2)OCO3)[C@H]1Cc1ccc2c(c1)OCO2 | 151 | 114 |  | 79.4 |
| C[C@@H]1[C@H](O)[C@@H](C)/C=C/C=C/C=C/C=C/C=C/C=C/C=C/[C@H](O[C@@H]2O[C@H](C)[C@@H](O)[C@H](N)[C@@H]2O)C[C@@H]2O[C@](O)(C[C@@H](O)C[C@@H](O)[C@H](O)CC[C@@H](O)C[C@@H](O)CC(=O)O[C@H]1C)C[C@H](O)[C@H]2C(=O)O [AMPHOTERICIN B] |  |  | 3.6 | 0.11 |
| O=C(O)/C=C/c1ccc(O)c(O)c1 [CAFFEIC ACID] | > 550 | > 550 | > 550 | 17.8 |
| OC[C@H](Cc1ccc2c(c1)OCO2)[C@H](CO)Cc1ccc2c(c1)OCO2 [DIHYDROCUBEBIN] | 89.4 | 83.8 |  | > 140 |
| O=C(CC(CO)C(=O)c1ccc2c(c1)OCO2)c1ccc2c(c1)OCO2 (stereo not given) [JUSTIFLORINOL] | 140 | > 281 |  | > 140 |
| O=C1OC[C@H]([C@H](O)c2ccc3c(c2)OCO3)[C@H]1C(=O)c1ccc2c(c1)OCO2 [SANGUINOLIGNAN A] | 146 | 109 | > 260 | 36.7 |
| O=C1OC[C@@H]([C@H](O)c2ccc3c(c2)OCO3)[C@H]1C(=O)c1ccc2c(c1)OCO2 [SANGUINOLIGNAN B] | 250 | > 260 |  | > 130 |
| COc1ccc([C@@H](OC(C)=O)[C@H]2COC(=O)[C@@H]2C(=O)c2ccc3c(c2)OCO3)cc1OC [SANGUINOLIGNAN C] | 79.2 | > 226 |  | 105 |
| CC(=O)O[C@H](c1ccc2c(c1)OCO2)[C@H]1C(=O)OC[C@@H]1C(=O)c1ccc2c(c1)OCO2 [SANGUINOLIGNAN D] | 17.1 | 82.1 |  | 69.7 |
